MrgX1 PAM = allosterically activates human MrgX1 receptor signaling; Q96LB2; actives 0.63% (n = 310,000); AID 588675; MrgX1-HEK293, Fluo-4 calcium flux, FDSS; active compounds read high; B-score at 10 µM;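 active = plate-corrected calcium response at least 3 library SD above typical, normal starting fluorescence, not activating the receptor alone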;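 also: compound read alongside a low EC10 to EC30 dose of BAM8-22 agonist; peak minus trough fluorescence over baseline measured at the second addition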
Target sequence (Q96LB2 whole entry, looked up): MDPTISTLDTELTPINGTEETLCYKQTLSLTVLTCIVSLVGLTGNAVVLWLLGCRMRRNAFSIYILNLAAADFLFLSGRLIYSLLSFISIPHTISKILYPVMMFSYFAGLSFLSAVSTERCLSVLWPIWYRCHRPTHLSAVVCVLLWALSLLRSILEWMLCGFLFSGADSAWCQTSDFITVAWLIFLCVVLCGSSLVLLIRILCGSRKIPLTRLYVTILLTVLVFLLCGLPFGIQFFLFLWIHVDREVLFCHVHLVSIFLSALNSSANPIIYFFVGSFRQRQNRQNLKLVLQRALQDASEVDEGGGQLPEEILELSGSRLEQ
RGS4 inh = inhibitors of human RGS4; AID 463165; B-score at 10 µM; P49798; HEK293 M3R/RGS4 inducible, Fluo-4 calcium flux; active compounds read high; triggered by carbachol at its EC20; actives 0.45% (n = 310,000);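 active = B-score, a plate-corrected calcium signal, over three deviations above library mean, with baseline fluorescence within five deviations of library mean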;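 also: RGS4 expression induced by doxycycline in cells with stable M3 receptor; B-score is computed from the integrated fluorescence ratio over baseline after carbachol; higher B-score means a larger calcium signal and so more RGS4 inhibition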
Target sequence (P49798 whole entry, looked up): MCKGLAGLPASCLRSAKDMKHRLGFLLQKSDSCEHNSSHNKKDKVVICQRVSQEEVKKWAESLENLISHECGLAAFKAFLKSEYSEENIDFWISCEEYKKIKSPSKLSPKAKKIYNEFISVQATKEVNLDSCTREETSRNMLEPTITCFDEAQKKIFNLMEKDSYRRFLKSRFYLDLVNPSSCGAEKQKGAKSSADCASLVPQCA
MrgX1 antag = antagonists of human MrgX1 receptor; Q96LB2; MRGX1-HEK293 calcium flux, Fluo-4, BAM8-22 antagonism; active compounds read low; B-score at 10 µM; actives 1.3% (n = 310,000);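 active = calcium-response B-score plate-corrected more than 3 library SD below zero, starting fluorescence within 5 deviations, no agonist response on first addition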;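 also: peak minus trough fluorescence over baseline after final BAM8-22 challenge near maximal dose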
RGS4 pot = potentiators or activators of RGS4. HEK293 M3R/inducible RGS4, carbachol calcium flux Fluo4; active compounds read low. B-score at 10 µM. actives 0.92% (n = 310,000). AID 463111;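 active = B-score of the integrated calcium signal more than 4 SD below the library mean, with starting fluorescence not abnormally high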;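 also: negative B-score means reduced calcium response which marks RGS4 activation or potentiation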
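System – HEK293 FlpIn-TREx cells, stable M3R, doxycycline-inducible RGS4 · Reagent – ECmax carbachol challenge · Times – compound preincubation 20 min at room temperature before agonist · Technique – Fluo4 fluorescence kinetic imaging of calcium · Measure – B score of integrated Fluo4 ratio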
MrgX1 ag = agonists of human MrgX1 receptor. Q96LB2. MrgX1-HEK293 cells, Fluo-4 calcium fluorescence, agonist mode; active compounds read high. B-score at 10 µM. actives 0.44% (n = 310,000);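 active = calcium response B-score plate-corrected fluorescence ratio at least 3 library SD, with starting fluorescence B-score inside 5 SD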
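Material: HEK293 cells stably expressing human MrgX1 receptor | Quantity: 15,000 cells per well | Times: Cells plated overnight, dye loaded 0.5 h 37 °C, 0.5 h room temperature | Measured by: Kinetic Fluo-4 NW fluorescence of intracellular calcium | Control set: Positive and negative controls per plate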
MrgX1 ant reconf = human MrgX1 receptor antagonism, re-confirmation screen | MrgX1-HEK293, BAM8-22 calcium flux, Fluo-4; active compounds read low | AID 602420 | actives 19% (n = 2,300) | shares compounds with MrgX1 antag | remaining BAM8-22 calcium response % of control (active compounds read low), % at 10 µM;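 active = remaining agonist calcium response no higher than 100% minus 3 SD of agonist-only control wells, with starting fluorescence near control levels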;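 also: agonist BAM8-22 given at a near maximal EC90 to ECmax level; peak minus minimum fluorescence divided by baseline after agonist addition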
HEK293 Ca flux = MrgX1 antagonist counter-screen hit in parental HEK293 cells; shares compounds with MrgX1 antag; Fluo-4 calcium fluorescence, FDSS; fluorescence ratio F(max-min)/F0 at 10 µM; actives 2% (n = 4,000);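 active = duplicate-averaged calcium fluorescence ratio at least three times the standard deviation of buffer wells, a nonspecific response in parental cells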
HEK293 Ca counter = MrgX1 allosteric activator counter-screen hit in parental HEK293 cells; shares compounds with MrgX1 antag; parental HEK293 calcium flux, Fluo-4 fluorescence ratio; active compounds read high; fluorescence ratio F(max-min)/F0 at 10 µM; actives 0.4% (n = 4,000);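 active = calcium fluorescence ratio, averaged over duplicates, at least 3 SD of the buffer-well ratio, meaning a nonspecific response in receptor-free cells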;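 also: untransfected parental HEK293 lacking MrgX1 used as counterscreen for MrgX1 allosteric activators; fluorescence change taken during the second addition on a kinetic imager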
HEK293 Ca cntr2 = counter-screen for MrgX1 activators: effect in parental HEK293 cells; shares compounds with MrgX1 antag; Fluo-4 calcium fluorescence (FDSS); active compounds read high; actives 8.7% (n = 4,000); fluorescence ratio F(max-min)/F0 at 10 µM;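 active = calcium fluorescence ratio at least three times the spread of buffer wells, meaning a non-specific response in parental cells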
An asterisk follows results filed as active; i = inactive; . = not tested or not shown. Rows were chosen to be rich in hits. Some 3.5% of all compounds tested hit in one or more screens of this group.

SMILES | MrgX1 PAM | RGS4 inh | MrgX1 antag | RGS4 pot | MrgX1 ag | MrgX1 ant reconf | HEK293 Ca flux | HEK293 Ca counter | HEK293 Ca cntr2
O=C(NCc1ccco1)C(c1ccccc1)N(Cc1cccnc1)C(=O)Cn1nnc2ccccc21 (stereo not given) | i | i | i | i | i | . | . | . | .
Nc1c(C(=O)NC2CCCC2)sc2nc(-c3cccs3)ccc12 | i | i | -4.7* | i | i | i | i | i | i
COc1ccccc1OC(C)C(=O)Nc1ccccc1C(=O)NCc1cccnc1 (stereo not given) | i | i | i | i | i | . | . | . | .
CCOC(=O)/C(C#N)=C/c1cn(CCC(=O)O)nc1-c1ccc(F)cc1 | i | i | i | i | i | . | . | . | .
CCOC(=O)C1=C(C)Nc2nc(C)nn2C1c1ccc(OC)c(OC)c1 (stereo not given) | i | i | -6.7* | i | i | i | i | i | i
O=C(COc1ccccc1Cl)N1CCN(c2ccc([N+](=O)[O-])c(N3CCOCC3)c2)CC1 | i | i | i | i | i | . | . | . | .
Cc1ccc(N2C(=O)N(CC(=O)Nc3ccc(C)cc3Cl)C(=O)C2C)cc1 (stereo not given) | i | i | -10* | i | i | 77%* | i | i | i
CCOC(=O)c1cnc2c(cnn2C)c1NCCC(O)C(F)(F)F (stereo not given) | i | i | -4.8* | i | i | i | i | i | i
Cc1ccc(C(=O)Nc2cccc(NC(=O)c3ccc(C)o3)n2)o1 | i | i | i | i | i | . | . | . | .
Cc1cc(SCC(=O)Nc2cccc(S(N)(=O)=O)c2)c(C)cc1Br | i | i | -9.8* | i | i | i | i | i | i
NC(=O)C(=O)NN=C1C2CC3CC(C2)CC1C3 | i | i | i | i | i | . | . | . | .
Cc1cc(C)cc(C(=O)NCC(=O)OCC(=O)N(C)c2ccccc2)c1 | i | i | -5.1* | i | i | i | i | i | i
O=C(CN1C2CCC1CC(NC(=O)NC1CCCCC1)C2)NC1CC1 (stereo not given) | i | i | -5.5* | i | i | i | i | i | i
NC(=O)COC(=O)c1c2c(nc3ccccc13)CCCCC2 | i | i | i | i | i | . | . | . | .
COc1ccc(/C=N/Nc2cc(C)nc3ccc(Br)cc23)cc1 | i | i | i | i | i | . | . | . | .
COCCNC(=O)c1ccc2c(=O)n(CCOC)c(=O)[nH]c2c1 | i | i | -6.2* | i | i | i | i | i | i
CCOC(=O)Cc1csc(NC(=O)c2c(O)c3c(n(CC(C)C)c2=O)CCCC3)n1 | i | i | -6.8* | i | i | 81%* | i | i | i
Cc1ccc(C(=O)Nc2ccccc2N2CCCC2)cc1 | i | i | i | i | i | . | . | . | .
COc1cccc(N=C2NC(=O)/C(=C/c3cc([N+](=O)[O-])ccc3O)S2)c1 | i | i | -11* | i | i | i | i | i | i
CC(=O)CS(=O)(=O)c1ccc(Oc2ccc(S(=O)(=O)CC(C)=O)cc2)cc1 | i | i | i | i | i | . | . | . | .
O=C(Nc1cc(C(F)(F)F)ccc1N1CCOCC1)c1ccco1 | i | i | -4.5* | i | i | i | i | i | i
Cc1ccc2oc(C(=O)N3CCC(O)(c4ccccc4)CC3)c(C)c2c1 | i | i | i | i | i | . | . | . | .
CCC(=O)Nc1c(C(=O)N2CCN(c3ccccn3)CC2)cnn1-c1ccc(C)cc1 | i | i | -7.5* | i | i | i | i | i | i
Cc1nc2ccc(N)cc2s1 | i | i | -5.6* | i | i | i | i | i | i
CCN(CC)CCOc1c(Br)ccc2c1sc1nc3n(c(=O)c12)CCC3 | i | i | i | i | i | . | . | . | .
SMILES | MrgX1 PAM | RGS4 inh | MrgX1 antag | RGS4 pot | MrgX1 ag | MrgX1 ant reconf | HEK293 Ca flux | HEK293 Ca counter | HEK293 Ca cntr2
CCN(CC(=O)Nc1cc(Cl)ccc1C)C(=O)c1ccc2c(=O)n3c(nc2c1)CCC3 | i | i | i | i | i | . | . | . | .
COC(OC)c1ccc(C#N)c(=O)[nH]1 | i | i | -6.2* | i | i | 83%* | i | i | i
COc1ccc(S(=O)(=O)Nc2noc3ccccc23)cc1OC | i | i | i | i | i | . | . | . | .
CC1CN(C(=S)Nc2ccc(SC(F)F)cc2)CC(C)O1 (stereo not given) | i | i | i | i | i | . | . | . | .
Cn1cc([C@@H]2C[C@H]3CN(Cc4cccc(Cl)c4)C(=O)[C@]34CCCN24)c2ccccc21 | i | i | -5.2* | i | i | i | i | i | i
CCCCNc1nc(N(C)c2ccccc2)nc(-n2ccnc2)n1 | i | i | i | i | i | . | . | . | .
CC(=O)NS(=O)(=O)c1ccc(NC(=S)NC(=O)Cc2ccccc2)cc1 | i | i | -6.1* | i | i | i | i | i | i
CSc1cc(-c2ccc(Cl)cc2)c(C(=O)N2CCCC2)s1 | i | i | i | i | i | . | . | . | .
CNc1ccc(/C=C(\CCC(=O)O)c2nc3ccccc3s2)cc1[N+](=O)[O-] | i | i | i | i | i | . | . | . | .
O=C(CCN1C(=O)/C(=C\c2cccs2)SC1=S)Nc1ccc(C(=O)O)cc1 | i | i | i | i | i | . | . | . | .
Cc1nc(SCC(=O)NCc2ccco2)c2c(C)c(C)sc2n1 | i | i | i | i | i | . | . | . | .
COc1cc(C=Nc2ccccc2C(=O)Nc2ccccc2)cc(OC)c1OC | i | i | -5.5* | i | i | i | i | i | i
CNC(=O)c1c(NC(=O)c2ccc(S(=O)(=O)N3CCCc4ccccc43)cc2)sc2c1CCN(C)C2 | i | i | -5.5* | i | i | i | 0.66* | i | 49*
Cc1cccc(-n2nnc(C(=O)NCc3ccccc3)c2N)c1 | i | i | -8.4* | i | i | i | i | i | i
CN(C)[C@@H]1CCC[C@H]1OC(=O)C(c1ccccc1)c1ccccc1 | i | i | i | i | i | . | . | . | .

Assay outcomes deposited in PubChem by Johns Hopkins Ion Channel Center.
